Results: ChEMBL document CHEMBL1146768, “Orally active factor Xa inhibitors: 4,5,6,7-tetrahydrothiazolo[5,4-c]pyridine derivatives” (Bioorg Med Chem Lett, 2004)

Experiments:
Prothrombin = Prothrombin (Homo sapiens, UniProt P00734); assay: In vitro inhibitory activity against human thrombin
Coagulation factor X = Coagulation factor X (Homo sapiens, UniProt P00742); assay: In vitro inhibitory activity against human Coagulation factor X
Homo sapiens = organism: Homo sapiens; assay: Anti-coagulant activity in human plasma were evaluated with the plasma clotting time doubling concentration; assay type: functional, cell-free
Rattus norvegicus [1] = assay: Ex vivo anti-fXa activity at 3 hr after oral administration of 30 mg/kg to rats perorally; assay type: functional
Summary of the method: (§1)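 Male Wistar rats, fasted overnight, dosed by stomach tube with compound in 0.5% (w/v) methylcellulose; controls got vehicle alone. Blood drawn into trisodium citrate under halothane anaesthesia at set times, and platelet-poor plasma prepared.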

Rattus norvegicus [2] = assay: Ex vivo anti-coagulant activity at 1 hr after oral administration of 30 mg/kg to rats perorally; assay type: functional
Rattus norvegicus [3] = assay: Ex vivo anti-fXa activity at 1 hr after oral administration of 30 mg/kg to rats perorally; assay type: functional; summary of the method: as §1
Rattus norvegicus [4] = assay: Ex vivo anti-coagulant activity at 6 hr after oral administration of 30 mg/kg to rats perorally; assay type: functional
Rattus norvegicus [5] = assay: Ex vivo anti-coagulant activity at 3 hr after oral administration of 30 mg/kg to rats perorally; assay type: functional
Rattus norvegicus [6] = assay: Ex vivo anti-fXa activity at 6 hr after oral administration of 30 mg/kg to rats perorally; assay type: functional; summary of the method: as §1

Sequence of Coagulation factor X (P00742 41-179 limits assumed): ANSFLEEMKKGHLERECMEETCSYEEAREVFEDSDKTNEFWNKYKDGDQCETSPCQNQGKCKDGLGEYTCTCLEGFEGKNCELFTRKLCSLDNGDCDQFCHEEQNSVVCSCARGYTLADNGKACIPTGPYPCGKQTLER
Sequence of Coagulation factor X (P00742 235-488 limits assumed): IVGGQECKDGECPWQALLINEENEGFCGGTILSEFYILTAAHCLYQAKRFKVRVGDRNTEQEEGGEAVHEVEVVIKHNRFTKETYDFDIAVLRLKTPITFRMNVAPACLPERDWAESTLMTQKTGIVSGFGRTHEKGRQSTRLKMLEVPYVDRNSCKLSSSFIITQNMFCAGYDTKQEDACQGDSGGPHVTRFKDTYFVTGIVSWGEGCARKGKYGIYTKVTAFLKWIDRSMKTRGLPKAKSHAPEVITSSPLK

Row | Structure (SMILES) | IC50 (Prothrombin) [nM] | IC50 (Coagulation factor X) [nM] | Concentration (Homo sapiens) [µM] | Anti-fXa activity (Rattus norvegicus [1]) [%] | Prolongation effect (Rattus norvegicus [2]) | Anti-fXa activity (Rattus norvegicus [3]) [%] | Prolongation effect (Rattus norvegicus [4]) | Prolongation effect (Rattus norvegicus [5]) | Anti-fXa activity (Rattus norvegicus [6]) [%]
1 | C[N+]1(C)CCc2nc(C(=O)N3CCN(S(=O)(=O)c4ccc5cc(Cl)ccc5c4)CC3)sc2C1 | 3200 | 7.8 | 0.8 |  |  |  |  |  | 
2 | CN1CCc2nc(C(=O)N3CCN(S(=O)(=O)c4ccc5cc(Cl)ccc5c4)CC3)sc2C1 | 560 | 22 | 6 |  |  |  |  |  | 
3 | CN1CCc2nc(C(=O)N3CCN(S(=O)(=O)c4ccc5cc(Cl)ccc5c4)CC3C(=O)NCC(=O)N3CCOCC3)sc2C1 (stereo not given) | 1000 | 25 | 2.1 |  |  |  |  |  | 
4 | CN1CCc2nc(C(=O)N3CCN(S(=O)(=O)c4ccc5cc(Cl)ccc5c4)CC3C(=O)NCC(N)=O)sc2C1 (stereo not given) | 880 | 23 | 3.8 |  |  |  |  |  | 
5 | CC(C)NC(=O)C1CN(S(=O)(=O)c2ccc3cc(Cl)ccc3c2)CCN1C(=O)c1nc2c(s1)CN(C)CC2 (stereo not given) | 820 | 45 | 8.8 |  |  |  |  |  | 
6 | CN1CCc2nc(C(=O)N3CCN(S(=O)(=O)c4ccc5cc(Cl)ccc5c4)CC3C(=O)NCc3ccccc3)sc2C1 (stereo not given) | 1300 | 640 |  |  |  |  |  |  | 
7 | CN1CCc2nc(C(=O)N3CCN(S(=O)(=O)c4ccc5cc(Cl)ccc5c4)CC3C(N)=O)sc2C1 (stereo not given) | 1000 |  | 4.4 | 55.8 | 1.13 | 67.4 | 1.05 | 1.09 | 24.7
8 | CN1CCc2nc(C(=O)N3CCN(S(=O)(=O)c4ccc5cc(Cl)ccc5c4)CC3C(=O)N(C)C)sc2C1 (stereo not given) | 6000 | 130 | 7 |  |  |  |  |  | 
9 | CNC(=O)C1CN(S(=O)(=O)c2ccc3cc(Cl)ccc3c2)CCN1C(=O)c1nc2c(s1)CN(C)CC2 (stereo not given) | 1350 | 27 | 3 | 73.7 | 1.35 | 89.5 | 1.04 | 1.14 | 23.5
10 | O=C(c1nc2c(s1)CNCC2)N1CCN(S(=O)(=O)c2ccc3cc(Cl)ccc3c2)CC1 | 2900 | 60 | 11.2 |  |  |  |  |  | 
